In ChEMBL document CHEMBL1131231, “New azole antifungals. 2. Synthesis and antifungal activity of heterocyclecarboxamide derivatives of 3-amino-2-aryl-1-azolyl-2-butanol” (1998):
Values after ≈ are worked out from the molar mass of the structure shown.

Legend:
[1] = system: Candida albicans; assay: In vivo antifungal activity against murine candidosis model after peroral administration with 0.5 mg/kg at various time intervals. (percent protection for 100% mortality with untreated group); format: functional; details: route oral
Summary of the method: (§1)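 Male mice, groups of 10, infected iv with 0.2 mL Candida albicans at (2–8) × 10⁷ cfu/mL. Oral suspension in 1% Tween + 0.2% carboxymethylcellulose in water, given 1, 4 and 24 h post-infection; vehicle controls and a fluconazole group at the same dose. Survival scored on days 1, 2, 3, 5, 7, 9, reported as % surviving on the day untreated, or fluconazole-treated, mortality reached 100%.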

[2] = system: Mus musculus; assay: In vivo antifungal activity against murine candidosis model after peroral administration with 1 mg/kg for 5 days.(percent protection for 100% mortality with fluconazole-treated group.); format: functional; details: route oral
Summary of the method: (§2)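 Second murine systemic Candida albicans model. Mice, n = 10 per group, dosed orally once daily for 5 days after infection. Animals observed for 65 days, with survival rate as read-out and vehicle controls included. Reported as % protection on the day of 100% mortality in the untreated group or in the fluconazole-treated group.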

[3] = The compound was tested in vitro for antifungal activity against 6 filamentous fungi.; format: functional
Summary of the method: (§3)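 Agar dilution on Kimmig's agar with 0.5% glycerol; ATCC or clinical isolates, inocula at 10⁵ cfu/mL. Drugs from 800 μg/mL stock in 50% ethanol, 2-fold serial dilutions 80 to 0.03 μg/mL in plates. Incubated 25 °C, 48 h for yeasts, 120 h for filamentous fungi. Value is geometric mean of MICs (μg/mL); >80 taken as 160, ≤0.03 as 0.03.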

[4] = In vivo antifungal activity against murine candidosis model after peroral administration with 1 mg/kg for 5 days.(percent protection for 100% mortality with untreated group); format: functional, Mus musculus; details: route oral; summary of the method: as §2
[5] = system: Candida albicans; assay: In vivo antifungal activity against murine candidosis model after peroral administration with 0.5 mg/kg at various time intervals. (percent protection for 100% mortality with fluconazole-treated group.); format: functional; details: route oral; summary of the method: as §1
[6] = The compound was tested in vitro for antifungal activity against 10 yeasts.; format: functional; summary of the method: as §3
[7] = system: Mus musculus; assay: In vivo antifungal activity against murine candidosis model after peroral administration with 2.5 mg/kg at various time intervals. (percent protection for 100% mortality with fluconazole-treated group.); format: functional; details: route oral; summary of the method: as §1
[8] = system: Mus musculus; assay: In vivo antifungal activity against murine candidosis model after peroral administration with 2.5 mg/kg at various time intervals. (percent protection for 100% mortality with untreated group); format: functional; details: route oral; summary of the method: as §1
[9] = system: Candida albicans; assay: In vivo antifungal activity against murine candidosis model after peroral administration with 1 mg/kg at various time intervals. (percent protection for 100% mortality with fluconazole-treated group.); format: functional; details: route oral; summary of the method: as §1
[10] = system: Candida albicans; assay: In vivo antifungal activity against murine candidosis model after peroral administration with 1 mg/kg at various time intervals. (percent protection for 100% mortality with untreated group); format: functional; details: route oral; summary of the method: as §1
[11] = system: Mus musculus; assay: In vivo antifungal activity against murine candidosis model after peroral administration with 0.5 mg/kg for 5 days.(percent protection for 100% mortality with untreated group); format: functional; details: route oral; summary of the method: as §2
[12] = system: Mus musculus; assay: In vivo antifungal activity against murine candidosis model after peroral administration with 0.5 mg/kg for 5 days.(percent protection for 100% mortality with fluconazole-treated group.); format: functional; details: route oral; summary of the method: as §2

Row | SMILES | Protection [1] [%] | Protection [2] [%] | MIC [3] [µg/mL] | Protection [4] [%] | Protection [5] [%] | MIC [6] [µg/mL] | Protection [7] [%] | Protection [8] [%] | Protection [9] [%] | Protection [10] [%] | Protection [11] [%] | Protection [12] [%]
1 | CS(=O)(=O)O.Cc1nc(-c2ccc(C#N)cc2)sc1C(=O)N[C@H](C)[C@](O)(Cn1cncn1)c1ccc(F)cc1F | 100 | 10 | 4 | 100 | 100 | 1.2 |  |  |  |  |  | 
2 | C[C@@H](c1ncncc1F)[C@](O)(Cn1cncn1)c1ccc(F)cc1F [VORICONAZOLE] | 0 | 0 | 0.5 (≈ 1.43 µM) | 20 | 0 | 0.6 (≈ 1.72 µM) |  |  |  |  |  | 
3 | C[C@@H](NC(=O)c1ccc(-c2cccnc2)s1)[C@](O)(Cn1cncn1)c1ccc(F)cc1F |  |  | > 80 |  |  | 1.6 (≈ 3.51 µM) | 0 | 60 |  |  |  | 
4 | C[C@@H](n1cnc2cc(-c3ccc(Cl)cc3)sc2c1=O)[C@](O)(Cn1cncn1)c1ccc(F)cc1F |  | 100 | 2.2 (≈ 4.28 µM) | 100 |  | 0.2 (≈ 0.389 µM) |  |  | 100 | 100 |  | 
5 | C[C@H]([C@](O)(Cn1cncn1)c1ccc(F)cc1F)S(C)(=O)=O [GENACONAZOLE] | 100 | 20 | 25 (≈ 75.5 µM) | 100 | 100 | 8.7 (≈ 26.3 µM) |  |  |  |  |  | 
6 | C[C@@H](c1nc(-c2ccc(C#N)cc2)cs1)[C@](O)(Cn1cncn1)c1ccc(F)cc1F [RAVUCONAZOLE] | 50 | 0 | 0.8 (≈ 1.83 µM) | 20 | 0 | 0.3 (≈ 0.686 µM) |  |  |  |  |  | 
7 | C[C@@H](n1cnc2cc(-c3ccc(C#N)cc3)sc2c1=O)[C@](O)(Cn1cncn1)c1ccc(F)cc1F |  |  | 13 (≈ 25.8 µM) |  |  | 0.3 (≈ 0.595 µM) |  |  | 100 | 100 | 100 | 40
8 | Cc1cc2nnc(C(=O)N[C@H](C)[C@](O)(Cn3cncn3)c3ccc(F)cc3F)c(C)n2n1 |  |  | > 80 |  |  | 10 (≈ 22.6 µM) | 0 | 0 |  |  |  | 
9 | Cc1nn(C)c2ncc(C(=O)N[C@H](C)[C@](O)(Cn3cncn3)c3ccc(F)cc3F)c(Cl)c12 |  |  | > 80 |  |  | 19 (≈ 39.9 µM) | 0 | 0 |  |  |  | 
